This is one part of a sample in which hits are shown more often than they occur.
Hep lipid drop: inhibitors of hepatocyte lipid droplet formation, primary screen, imaging, high-throughput imaging, BODIPY stain; AID 1656, 2009; inhibition, % at 6.5 µM; AML12 mouse hepatocytes, oleate lipid droplets; 240,000 compounds, 0.4% hits;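 active means lipid droplet intensity inhibited by at least 50%, with more than 500 cells counted; inconclusive means wells with under 300 cells, treated as cytotoxic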
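Material: mouse AML12 hepatocyte cell line, fixed after treatment; Timing: compound with oleate, overnight; Technique: high-content imaging of BODIPY-stained droplets and DAPI nuclei; Probe or stimulus: oleate, 100 µM final; Dosing: compound at 6.5 µM only.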
MPTP inh: mitochondrial permeability transition pore inhibitors, primary screen, biochemical, isolated mouse mitochondria, absorbance | Ca2+ swelling absorbance, 30 min | inhibition, % at 10 µM | 360,000 compounds, 1.4% hits | AID 602449, 2012;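 active means inhibition of 50% or more, scaled per plate between neutral and stimulator controls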;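 further: 0% = DMSO wells given calcium and 100% = 1 mM EGTA wells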
T cruzi inh: inhibitors of intracellular T. cruzi growth, primary screen, luminescence, NIH3T3 host cells; T. cruzi beta-gal in NIH3T3, 90 h; inhibition, % (concentration not given with the values); 300,000 compounds, 1.4% hits; AID 1885, 2009;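 active means mean inhibition across valid replicates above about 55%, limit read from the data; inconclusive means mean below that limit but half or more replicates reach it; inactive means mean below it, under half of replicates reach it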;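 further: signal also drops with host cell toxicity which is not excluded here; 0% = plate median of DMSO wells and 100% = zero luminescence signal; higher percent means less beta-gal luminescence so fewer parasites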
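Incubation – ≥90 h infection period, 3 h prior cell attachment · System – NIH/3T3 fibroblasts plus reporter T. cruzi · Doses – compound pinned at 50 nL/well, DMSO · Read-out basis – percent inhibition of parasite-derived β-gal signal · Signal – luminescent β-galactosidase signal after 60 min lysis · Also added – 5000 T. cruzi trypomastigotes/well · Medium – Low-serum DMEM with 2% FBS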
Lmaj promast: Leishmania major promastigote growth inhibition, primary screen | 200,000 compounds, 9% hits | inhibition, % at 10 µM | AID 1063, 2008 | Leishmania major promastigotes, resazurin fluorescence viability; in the data active means inhibition above about 50%;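 further: promastigotes grown with compound for 44 hours at 28 °C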
DTT redox prof: compounds producing H2O2 with reducing agent – biochemical, NIH compound library profiling, artefact control for MLSCN library redox annotation, primary screen; DTT-dependent redox cycling H2O2, phenol red/HRP absorbance; 100% = 100 µM peroxide control, 0% = buffer; activation, % at 10 µM; 200,000 compounds, 0.03% hits; AID 878, 2007;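 active means activation of at least 50% relative to the plate's high and low controls in the primary single-dose screen; inactive means activation below 50%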;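 further: compound incubated with DTT at 0.8 mM final as the reducing agent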
Redox H2O2 DR: generates H2O2 by DTT-dependent redox cycling, confirmed in dose response. EC50, µM. 60 compounds, 40% hits. AID 1234. shares compounds with DTT redox prof. phenol red-HRP absorbance;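 active means EC50 under a set limit for hydrogen peroxide production with the reducing agent DTT present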
L major 1uM: Leishmania major promastigote growth inhibition, confirmation, 1 µM repeat of primary hits; shares compounds with Lmaj promast; L. major promastigote growth, resazurin fluorescence, 48 h; inhibition, % at 1 µM; 1,100 compounds, 13% hits;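 active means inhibition above about 50% in both repeat tests, limit read from the data; inconclusive means one repeat under the set limit, the other over it; inactive means both repeats under the set limit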
* hit, by the source's call; ? = inconclusive; . = no result given.

SMILES	Hep lipid drop	MPTP inh	T cruzi inh	Lmaj promast	DTT redox prof	L major 1uM	others
Cc1nc2c(=O)n(C)c(=O)nc-2n(C)n1	?	-6	31	101*	293*	101*	Redox H2O2 DR=2.8*
CCN1CCN(CC(c2ccccc2)c2ccccc2)CC1	7	0	8	.	.	.
CC(=O)N1CC(=O)Nc2ccc(Cl)cc2C1c1ccccc1 (stereo not given)	15	4	-1	.	.	.
CSc1ccc(CNC2CN3CCC2CC3)cc1 (stereo not given)	0	0	9	100*	-1	66*
O=C1NC(=O)C(CCc2ccncc2)(CCc2ccncc2)C(=O)N1Cc1ccc(F)cc1	-11	-2	-8	1	0	.
C[n+]1c(-c2ccccc2)cc(CCCCc2cc(-c3ccccc3)[n+](C)c(-c3ccccc3)c2)cc1-c1ccccc1	5	7	.	100*	9	95*
CCOC(=O)c1cnc(SCc2ccc(Cl)c(Cl)c2)nc1N1CC1	.	0	.	.	.	.
NC(=O)c1cn(C2OC(CO)C(O)C2O)c2ncnc(N)c12 (stereo not given)	?	-1	57*	99*	-1	97*
c1ccc(-c2ccc(CN3Cc4ccccc4-n4nncc4C3)cc2)cc1	.	41	.	.	.	.
COc1ccc(C(=O)C2CCCN(Cc3ccc(C)s3)C2)c(OC)c1 (stereo not given)	-25	2	16	80*	0	10
CC[C@H](C)[C@@H]1NC(=O)CNC(=O)c2csc(n2)[C@H](C(C)(C)O)OC(=O)C(C)(C)[C@H](CCCC(C)(Cl)Cl)OC(=O)c2csc1n2	.	0	.	.	.	.
CN1Cc2cnnn2-c2ccccc2C1c1ccccc1 (stereo not given)	.	1	.	.	.	.
COc1ccc(C2SCC(=O)Nc3c2c(C)nn3C2CCOC(C)(C)C2)cc1OC (stereo not given)	0	-4	-4	-3	0	.
O=C1NC(=O)C(C2CCOC2=O)N1 (stereo not given)	.	-2	.	.	.	.
CC1(C)C[C@H]2C=C(C=O)[C@]3(C=O)C[C@]3(C)[C@H]2C1	?	-2	?	84*	0	-8
O=c1c2ccccc2nc(CNc2ccccc2)n1-c1ccccc1	11	1	7	.	.	.
O=C1C=C2C=C[C@H]3C[C@]2(O1)[C@@H]1CCCCN13	-23	5	-23	51*	0	-2
Cc1c(P(=S)(c2ccccc2)c2ccccc2)[n+]2ccccc2n1C	23	-1	9	73*	0	-9
Cc1cccc(C)c1OP(N)(=O)OCC(F)(F)F (stereo not given)	10	1	-7	68*	.	-3
COC(=O)C1=C(c2ccc(OC(F)(F)F)cc2)C[C@@H]2CC[C@H]1N2C(=O)NC(C)C	.	1	.	.	.	.
CCOC(=O)C1(CCc2ccccc2)CCN(Cc2csc(C(C)=O)c2)CC1	2	2	-8	83*	12	.
O=C(c1ccc(N2CC3CC(C2)c2cccc(=O)n2C3)c([N+](=O)[O-])c1)N1CCCC1 (stereo not given)	7	4	1	-3	0	.
Cc1cccc(OP(=O)(Nc2cccnc2)Oc2cccc(C)c2)c1	-9	-3	53	92*	0	?
CCOC(C(=O)OCC(O)CN(CC)CC)(c1ccccc1)c1ccccc1 (stereo not given)	.	8	3	100*	0	.
O=P1(NCCCl)OCCC(OO)N1CCCl (stereo not given)	.	0	.	.	.	.
SMILES	Hep lipid drop	MPTP inh	T cruzi inh	Lmaj promast	DTT redox prof	L major 1uM	others
CCOP(=S)(NN(Cc1ccccc1)C(=O)c1ccccc1)OCC	-53	1	7	89*	0	-22
CCN1CC=C(c2c[nH]c3ccccc23)CC1	.	0	-6	99*	0	-5
Cc1ccc(C2=NC(C)(C)N3C2C3c2ccc([N+](=O)[O-])cc2)cc1 (stereo not given)	20	2	0	57*	-1	-18
CC(NCC#Cc1ccccc1)C(O)c1ccccc1 (stereo not given)	-7	5	4	14	0	.
CC(=O)c1ccc2c(c1)C1C(Cl)C(Sc3ccccc3[N+](=O)[O-])CC1C(c1ccccc1[N+](=O)[O-])N2 (stereo not given)	-18	1	36	54*	-1	16
O=C1C2CCN(CC2)C1Cc1ccc(OCCOc2ccccc2)cc1 (stereo not given)	.	-1	5	100*	-1	97*
CN1C[C@H](CNC(=O)OCc2ccccc2)C[C@@H]2c3cccc4c3c(cn4C)C[C@H]21	.	1	5	69*	0	1
Oc1cccc(/C=N/NP(=S)(c2ccccc2)c2ccccc2)c1	-2	15	2	83*	0	.
COc1ccc(CCN)cc1S(N)(=O)=O	.	-4	.	.	.	.
Cc1cc(C)nc(N2Cc3ccccc3C2=N)n1	-39	0	-14	50*	-1	-5
CCn1nc(-c2ccccc2)nc2c(=O)n(C)c(=O)nc1-2	-23	3	22	14	140*	.	Redox H2O2 DR=0.9*
COC(=O)C1=C(c2ccccc2OCc2ccccc2)C[C@@H]2CC[C@H]1N2C(=O)NCc1ccc(C(C)(C)C)cc1	.	-3	.	.	.	.
COc1ccc(-c2cc(-c3ccccc3)[n+](C)c(-c3ccccc3)c2)cc1	2	0	55*	100*	0	11
COCCOC(=O)c1c(N)n(Cc2ccco2)c2nc3ccccc3nc12	21	2	-17	21	-1	.
O=C1C(=O)c2ccccc2-c2ccccc21	0	3	39	100*	284*	.	Redox H2O2 DR=0.71*
C[C@H](NC(=O)N1C[C@H]2C[C@@H](C1)c1cccc(=O)n1C2)C(=O)Nc1cccc(F)c1	-4	0	-5	.	.	.
COC(=O)c1cc(C(O)(C(=O)OC)C(F)(F)F)c(/N=C/N(C)C)s1 (stereo not given)	.	0	-15	-1	4	.
CCCCNC(=O)c1c(N)n(CCCOC)c2nc3ccccc3nc12	16	7	20	19	-3	.
COc1cccc(OC)c1CN1CCCC(C(=O)c2cccc(Cl)c2)C1 (stereo not given)	-7	1	19	.	.	.
COC(=O)c1ccccc1-n1c(C)nc2ccccc2c1=O	-9	1	.	-4	3	.
CCNC(=O)NC(=O)C(C)OC(=O)c1c(C)nn(Cc2ccccc2Cl)c1Cl (stereo not given)	-1	4	-1	51*	0	-12

Compound activity as filed in PubChem.
